Data from ChEMBL document CHEMBL4376814, “Novel cyclin-dependent kinase 9 (CDK9) inhibitor with suppression of cancer stemness activity against non-small-cell lung cancer” (Eur J Med Chem, 2019).

Columns and labels:
[1] = molecular target: T1, CDK4/Cyclin D3 (Homo sapiens) (UniProt P11802+P30281); assay: Inhibition of recombinant full-length human CDK4/cyclinD3 at 1 uM using Rb fragment as substrate measured after 40 mins in presence of [gamma33P]ATP by scintillation counting method relative to control; format: protein-complex assay
In short: (§1)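 Percent inhibition of kinase activity at a single compound concentration, measured by the outsourced Eurofins KinaseProfiler panel. Values are the mean of two independent experiments.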

[2] = molecular target: T2, CDK6/cyclin D3 (Homo sapiens) (UniProt P30281+Q00534); assay: Inhibition of recombinant full-length human CDK6/cyclinD3 at 1 uM using histone H1 as substrate measured after 40 mins in presence of [gamma33P]ATP by scintillation counting method relative to control; format: protein-complex assay; in short: as §1
[3] = molecular target: T3, CDK9/cyclin T1 (Homo sapiens) (UniProt O60563+P50750); assay: Inhibition of recombinant full-length human CDK9/cyclinT1 at 1 uM using KTFCGTPEYLAPEVRREPRILSEEEQEMFRDFDYIADWC peptide as substrate measured after 40 mins in presence of [gamma33P]ATP by scintillation counting method relative to control; format: protein-complex assay; in short: as §1
CDK9/cyclin T1 = CDK9/cyclin T1 (Homo sapiens, UniProt P50750); assay: Inhibition of recombinant full-length human CDK9/cyclinT1 using KTFCGTPEYLAPEVRREPRILSEEEQEMFRDFDYIADWC peptide as substrate measured after 40 mins in presence of [gamma33P]ATP by scintillation counting method; format: protein-complex assay
CDK9/cyclin T1, sequence (O60563 whole entry): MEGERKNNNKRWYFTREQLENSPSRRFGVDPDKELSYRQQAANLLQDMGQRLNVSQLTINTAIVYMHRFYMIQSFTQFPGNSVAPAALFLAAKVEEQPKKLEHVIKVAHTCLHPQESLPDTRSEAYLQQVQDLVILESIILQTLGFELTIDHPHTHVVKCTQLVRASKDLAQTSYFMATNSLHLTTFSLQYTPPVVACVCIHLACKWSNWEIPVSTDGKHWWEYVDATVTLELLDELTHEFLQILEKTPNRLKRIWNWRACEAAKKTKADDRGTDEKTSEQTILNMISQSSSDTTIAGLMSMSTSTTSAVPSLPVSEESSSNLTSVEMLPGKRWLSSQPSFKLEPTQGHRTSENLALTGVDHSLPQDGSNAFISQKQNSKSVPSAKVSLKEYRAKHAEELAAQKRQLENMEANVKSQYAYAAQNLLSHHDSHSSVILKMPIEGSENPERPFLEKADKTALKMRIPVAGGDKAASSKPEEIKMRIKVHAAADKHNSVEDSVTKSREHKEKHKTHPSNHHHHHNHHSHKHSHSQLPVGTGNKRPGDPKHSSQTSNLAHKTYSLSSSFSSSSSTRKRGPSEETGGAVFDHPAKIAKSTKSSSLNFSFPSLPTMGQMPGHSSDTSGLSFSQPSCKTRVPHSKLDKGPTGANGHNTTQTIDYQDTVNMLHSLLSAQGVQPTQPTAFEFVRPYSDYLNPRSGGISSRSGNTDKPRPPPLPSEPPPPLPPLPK
CDK9/cyclin T1, sequence (P50750 whole entry): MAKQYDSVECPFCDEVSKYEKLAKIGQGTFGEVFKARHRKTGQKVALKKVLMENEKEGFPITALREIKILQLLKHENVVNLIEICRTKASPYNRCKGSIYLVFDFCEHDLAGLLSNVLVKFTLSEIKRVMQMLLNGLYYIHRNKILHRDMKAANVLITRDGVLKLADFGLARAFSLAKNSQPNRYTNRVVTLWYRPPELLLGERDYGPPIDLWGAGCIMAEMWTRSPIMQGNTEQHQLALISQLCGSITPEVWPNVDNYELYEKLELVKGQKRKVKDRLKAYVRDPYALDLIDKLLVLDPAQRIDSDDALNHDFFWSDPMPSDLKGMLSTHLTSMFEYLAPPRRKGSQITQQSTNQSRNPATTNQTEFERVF
In short: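 IC50 against CDK9/cyclin T1, determined by the outsourced Eurofins KinaseProfiler service. Values are the mean of two independent experiments.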

[4] = molecular target: T3, CDK9/cyclin T1 (Homo sapiens); assay: Inhibition of recombinant full-length human CDK9/cyclinT1 at 500 nM using KTFCGTPEYLAPEVRREPRILSEEEQEMFRDFDYIADWC peptide as substrate measured after 40 mins in presence of [gamma33P]ATP by scintillation counting method relative to control; format: protein-complex assay; in short: as §1
A549 [5] = assay: Antiproliferative activity against human A549 cells assessed as inhibition of cell viability at 1 uM after 72 hrs by CCK-8 assay relative to control; format: functional; conditions: A549, 72 h
In short: (§2)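 Single-concentration viability screen using CCK-8. Cells were seeded at 3000/well and treated for 72 h. A450 read after 1-4 h with reagent. Percent inhibition calculated against untreated control and blank wells as (Ac−As)/(Ac−Ab)×100%.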

A549 [6] = assay: Antiproliferative activity against human A549 cells assessed as inhibition of cell viability at 10 uM after 72 hrs by CCK-8 assay relative to control; format: functional; conditions: A549, 72 h; in short: as §2
NCI-H1299 [7] = assay: Antiproliferative activity against human H1299 cells assessed as inhibition of cell viability at 1 uM after 72 hrs by CCK-8 assay relative to control; format: functional; conditions: NCI-H1299, 72 h; in short: as §2
NCI-H1299 [8] = assay: Antiproliferative activity against human H1299 cells assessed as inhibition of cell viability at 10 uM after 72 hrs by CCK-8 assay relative to control; format: functional; conditions: NCI-H1299, 72 h; in short: as §2
[9] = molecular target: T2, CDK6/cyclin D3 (Homo sapiens); assay: Inhibition of recombinant full-length human CDK6/cyclinD3 at 500 nM using histone H1 as substrate measured after 40 mins in presence of [gamma33P]ATP by scintillation counting method relative to control; format: protein-complex assay; in short: as §1
[10] = molecular target: T1, CDK4/Cyclin D3 (Homo sapiens); assay: Inhibition of recombinant full-length human CDK4/cyclinD3 at 500 nM using Rb fragment as substrate measured after 40 mins in presence of [gamma33P]ATP by scintillation counting method relative to control; format: protein-complex assay; in short: as §1
[11] = molecular target: T3, CDK9/cyclin T1 (Homo sapiens); assay: Potency index, ratio of ribociclib IC50 to compound IC50 for inhibition of recombinant full-length human CDK9/cyclinT1; format: protein-complex assay
MCF7 [12] = assay: Antiproliferative activity against human MCF7 cells assessed as inhibition of cell viability at 10 uM after 72 hrs by CCK-8 assay relative to control; format: functional; conditions: MCF7, 72 h; in short: as §2
MCF7 [13] = assay: Antiproliferative activity against human MCF7 cells assessed as inhibition of cell viability at 500 nM after 72 hrs by CCK-8 assay relative to control; format: functional; conditions: MCF7, 72 h; in short: as §2
HepG2 [14] = assay: Antiproliferative activity against human HepG2 cells assessed as inhibition of cell viability at 10 uM after 72 hrs by CCK-8 assay relative to control; format: functional; conditions: HepG2, 72 h; in short: as §2
HepG2 [15] = assay: Antiproliferative activity against human HepG2 cells assessed as inhibition of cell viability at 500 nM after 72 hrs by CCK-8 assay relative to control; format: functional; conditions: HepG2, 72 h; in short: as §2
SiHa [16] = assay: Antiproliferative activity against human SiHa cells assessed as inhibition of cell viability at 10 uM after 72 hrs by CCK-8 assay relative to control; format: functional; in short: as §2
SiHa [17] = assay: Antiproliferative activity against human SiHa cells assessed as inhibition of cell viability at 500 nM after 72 hrs by CCK-8 assay relative to control; format: functional; in short: as §2

Structure (SMILES)	inhibition [1]	inhibition [2]	inhibition [3]	IC50 (CDK9/cyclin T1)	inhibition [4]	inhibition at 1 µM (A549 [5])	inhibition at 10 µM (A549 [6])	inhibition at 1 µM (NCI-H1299 [7])	inhibition at 10 µM (NCI-H1299 [8])	inhibition [9]	inhibition [10]	Ratio IC50 [11]	inhibition at 10 µM (MCF7 [12])	inhibition at 0.5 µM (MCF7 [13])	inhibition at 10 µM (HepG2 [14])	inhibition at 0.5 µM (HepG2 [15])	inhibition at 10 µM (SiHa [16])	inhibition at 0.5 µM (SiHa [17])
CN(C)C(=O)c1cc2cnc(Nc3ccc(C(=O)NCCCCN=C=S)cc3O)nc2n1C1CCCC1	55%	61%	91%	0.042 µM	89%	30.3%	41.7%	10.7%	51.8%	–	–	–	–	–	–	–	–	–
CN(C)C(=O)c1cc2cnc(Nc3ccc(C(=O)NCCCCCN=C=S)cc3O)nc2n1C1CCCC1	59%	60%	92%	0.033 µM	91%	23.1%	30.7%	22.6%	80.7%	–	–	–	–	–	–	–	–	–
CN(C)C(=O)c1cc2cnc(Nc3ccc(C(=O)NCCCN=C=S)cc3O)nc2n1C1CCCC1	46%	68%	94%	0.068 µM	90%	55.9%	73%	10.3%	24.2%	21%	–	–	–	–	–	–	–	–
CN(C)C(=O)c1cc2cnc(Nc3ccc(C(=O)NCCCCCCN=C=S)cc3F)nc2n1C1CCCC1	89%	78%	94%	0.034 µM	95%	-11.8%	22.9%	29.1%	77.6%	34%	68%	–	–	–	–	–	–	–
CN(C)C(=O)c1cc2cnc(Nc3ccc(NC(=O)CCCCCCCN=C=S)cc3F)nc2n1C1CCCC1	72%	49%	95%	0.025 µM	96%	8.65%	94.1%	7.5%	14%	–	62%	–	–	–	–	–	–	–
CN(C)C(=O)c1cc2cnc(Nc3ccc(S(=O)(=O)NCCCCCCN=C=S)cc3)nc2n1C1CCCC1	89%	81%	96%	0.009 µM	98%	49.5%	101%	42.4%	70.6%	41%	78%	> 20	–	–	–	–	–	–
CN(C)C(=O)c1cc2cnc(Nc3cccc(NC(=O)CCCCCCCN=C=S)c3)nc2n1C1CCCC1	80%	74%	96%	0.015 µM	98%	44.6%	96.7%	50.6%	86.9%	23%	59%	–	–	–	–	–	–	–
CN(C)C(=O)c1cc2cnc(Nc3ccc(S(=O)(=O)NCCCCCCCN=C=S)cc3)nc2n1C1CCCC1	86%	77%	97%	0.009 µM	97%	32.6%	101%	58.9%	83%	45%	84%	> 20	–	–	–	–	–	–
CN(C)C(=O)c1cc2cnc(Nc3ccc(C(=O)NCCCN=C=S)cc3F)nc2n1C1CCCC1	86%	82%	97%	0.01 µM	98%	16.7%	60.2%	9.27%	78.5%	41%	75%	–	–	–	–	–	–	–
CN(C)C(=O)c1cc2cnc(Nc3ccc(C(=O)NCCCCCN=C=S)cc3F)nc2n1C1CCCC1	86%	81%	96%	0.011 µM	96%	-1.6%	15.6%	36.1%	86.7%	30%	72%	–	–	–	–	–	–	–
CN(C)C(=O)c1cc2cnc(Nc3ccc(C(=O)NCCCCN=C=S)cc3F)nc2n1C1CCCC1	89%	86%	96%	0.006 µM	97%	-7%	24.4%	28.7%	78.9%	38%	76%	–	–	–	–	–	–	–
CN(C)C(=O)c1cc2cnc(Nc3ccc(C(=O)NCCCCCCCN=C=S)cc3)nc2n1C1CCCC1	83%	85%	97%	0.012 µM	99%	73.7%	101%	75.7%	107%	56%	74%	–	99%	85%	89%	68%	95%	90%
CN(C)C(=O)c1cc2cnc(Nc3ccc(C(=O)NCCCCCCCN=C=S)cc3F)nc2n1C1CCCC1	67%	52%	92%	0.05 µM	90%	0.05%	12.7%	-9.23%	35.8%	–	60%	–	–	–	–	–	–	–
CN(C)C(=O)c1cc2cnc(Nc3ccc(C(=O)NCCCCN=C=S)cc3)nc2n1C1CCCC1	98%	93%	99%	–	98%	30.2%	102%	55.2%	74.2%	79%	99%	–	–	–	–	–	–	–
